The target in one assay is T1, Endothelin-1 receptor (Homo sapiens, UniProt P25101).
T1 sequence (P25101 whole entry): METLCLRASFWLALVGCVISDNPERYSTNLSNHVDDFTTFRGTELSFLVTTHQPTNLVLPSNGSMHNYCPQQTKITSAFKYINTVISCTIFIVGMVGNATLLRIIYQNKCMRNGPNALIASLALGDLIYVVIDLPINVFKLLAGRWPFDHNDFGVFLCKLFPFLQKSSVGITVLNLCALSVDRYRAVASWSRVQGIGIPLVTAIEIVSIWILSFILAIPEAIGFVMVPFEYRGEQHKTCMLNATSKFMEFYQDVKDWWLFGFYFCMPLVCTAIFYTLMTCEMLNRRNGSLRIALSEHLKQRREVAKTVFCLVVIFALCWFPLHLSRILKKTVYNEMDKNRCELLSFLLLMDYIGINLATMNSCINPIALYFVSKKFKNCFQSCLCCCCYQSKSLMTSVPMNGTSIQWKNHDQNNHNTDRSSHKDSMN
Briefly: Binding affinity towards human Endothelin A receptor by measuring its ability to displace [125I]ET1 from CHO cells. It is filed as cell-based.

A further assay is filed under the species Oryctolagus cuniculus. As to the kind of experiment: Functional vascular ET-1 antagonism was determined in rabbit aorta rings with intact endothelium. To be noted: read-out: pA2 (converted).
Assay [1] has as its system Rattus norvegicus. Briefly: Ability to protect rats from ET-1 induced sudden death in rats after peroral administration. It is filed as functional. An outline of the steps: (§1)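 Male Sprague-Dawley rats (280-320 g) were pretreated orally with antagonist 4 h before a tail-vein injection of ET-1 (6 nmol/kg), which causes severe ECG disturbances and lethality within minutes. Oral doses were 10, 30 or 100 mg/kg. Lethality was scored as deaths/n, and ED100 was taken as the dose giving complete protection.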

Assay [2] concerns the target T2, Endothelin receptor (Rattus norvegicus) (UniProt P26684+P21451). As to the kind of experiment: In vivo prevention of ET-1-induced sudden death in 6 rats by pretreatment with endothelin receptor antagonist at a dose of 30 mg/kg p.o.; 0/6. It is filed as functional, organism-based. Further details: dose 30 mg/kg. In short, it runs like this: as §1
The target in assay [3] is T2, Endothelin receptor (Rattus norvegicus). As to the kind of experiment: In vivo prevention of ET-1-induced sudden death in 5 rats by pretreatment with endothelin receptor antagonist at a dose of 10 mg/kg p.o.; 5/5. The format is functional, organism-based. On the set-up: dose 10 mg/kg. An outline of the steps:
as §1

In assay [4] the target is T3, Endothelin receptor type B (Homo sapiens, UniProt P24530).
T3 sequence (P24530 whole entry): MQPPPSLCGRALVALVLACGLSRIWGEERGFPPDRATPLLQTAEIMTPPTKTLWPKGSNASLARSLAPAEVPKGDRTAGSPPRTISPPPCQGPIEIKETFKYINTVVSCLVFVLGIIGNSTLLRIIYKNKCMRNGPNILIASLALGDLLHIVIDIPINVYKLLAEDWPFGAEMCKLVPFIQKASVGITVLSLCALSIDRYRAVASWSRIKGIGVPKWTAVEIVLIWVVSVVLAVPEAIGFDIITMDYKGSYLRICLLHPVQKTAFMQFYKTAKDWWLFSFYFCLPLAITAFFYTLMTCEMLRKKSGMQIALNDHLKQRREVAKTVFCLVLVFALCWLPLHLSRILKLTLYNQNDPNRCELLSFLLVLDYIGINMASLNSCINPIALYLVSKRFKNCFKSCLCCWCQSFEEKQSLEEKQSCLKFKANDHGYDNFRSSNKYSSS
As to the kind of experiment: (§2) Binding affinity towards human Endothelin B receptor by measuring its ability to displace [125I]ET-3 from CHO cells. The format is cell-based.

Assay [5] relates to Rattus norvegicus. Briefly: Ability to protect rats from ET-1 induced sudden death in rats after intravenous administration. It is filed as functional. In short, it runs like this:
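Male Sprague-Dawley rats (280-320 g) received antagonist intravenously and were then challenged with ET-1 (6 nmol/kg) injected into a tail vein, a dose that causes lethality within minutes. ED100 was the intravenous dose giving complete protection from sudden death.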

For assay [6], the target named is T3, Endothelin receptor type B. Described as §2. The format is cell-based. In short, it runs like this: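 Membranes ([…]) from stably transfected CHO cells expressing human ET_A or ET_B receptors, or guinea pig cerebellum (ET_B), incubated with 25 pmol/L [125I]ET-1 or [125I]ET-3 with or without drugs; nonspecific binding defined with […] ET-1.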
This is another data set of the same source.

The target in assay [7] is T2, Endothelin receptor (Rattus norvegicus). As to the kind of experiment: In vivo prevention of ET-1-induced sudden death in 6 rats by pretreatment with endothelin receptor antagonist at a dose of 30 mg/kg p.o. The format is functional, organism-based. On the set-up: dose 30 mg/kg. In short, it runs like this: as §1
Assay [8] shares this target. Briefly: In vivo prevention of ET-1-induced sudden death in 9 rats by pretreatment with endothelin receptor antagonist at a dose of 30 mg/kg p.o.; 9/9. Further details: dose 30 mg/kg. It is filed as functional, organism-based. In short, it runs like this: as §1
Assay [9] shares this target. As to the kind of experiment: In vivo prevention of ET-1-induced sudden death in 5 rats by pretreatment with endothelin receptor antagonist at a dose of 100 mg/kg p.o.; 0/5. It is filed as functional, organism-based. Further details: dose 100 mg/kg. An outline of the steps: as §1
For assay [10], the system named is Rattus norvegicus. Briefly: Ability to protect rats from ET-1 induced sudden death in after peroral administration. The format is functional. In short, it runs like this: as §1
The target in assay [11] is T2, Endothelin receptor (Rattus norvegicus). Briefly: In vivo prevention of ET-1-induced sudden death in 6 rats by pretreatment with endothelin receptor antagonist at a dose of 10 mg/kg p.o.; 6/6. It is filed as functional, organism-based. Further details: dose 10 mg/kg. An outline of the steps:
as §1

Assay [12] has the same target. Briefly: In vivo prevention of ET-1-induced sudden death in 6 rats by pretreatment with endothelin receptor antagonist at a dose of 30 mg/kg p.o.; 2/6. Further details: dose 30 mg/kg. It is filed as functional, organism-based. An outline of the steps:
as §1

From ChEMBL document CHEMBL1129322, “Discovery and optimization of a novel class of orally active nonpeptidic endothelin-A receptor antagonists” (J Med Chem, 1996) come the findings set out here.

T2 sequence (P21451 whole entry, looked up): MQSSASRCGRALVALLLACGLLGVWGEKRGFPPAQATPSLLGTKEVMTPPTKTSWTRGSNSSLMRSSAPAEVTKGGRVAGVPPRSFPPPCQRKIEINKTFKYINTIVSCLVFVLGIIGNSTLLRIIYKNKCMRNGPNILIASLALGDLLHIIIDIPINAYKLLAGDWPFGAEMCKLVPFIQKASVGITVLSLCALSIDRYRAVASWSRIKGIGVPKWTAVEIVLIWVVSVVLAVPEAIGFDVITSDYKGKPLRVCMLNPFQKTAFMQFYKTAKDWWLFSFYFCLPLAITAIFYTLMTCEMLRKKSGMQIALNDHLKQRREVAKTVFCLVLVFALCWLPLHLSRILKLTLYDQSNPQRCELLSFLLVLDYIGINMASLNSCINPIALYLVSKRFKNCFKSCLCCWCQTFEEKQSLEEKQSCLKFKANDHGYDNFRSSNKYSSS
T2 sequence (P26684 whole entry, looked up): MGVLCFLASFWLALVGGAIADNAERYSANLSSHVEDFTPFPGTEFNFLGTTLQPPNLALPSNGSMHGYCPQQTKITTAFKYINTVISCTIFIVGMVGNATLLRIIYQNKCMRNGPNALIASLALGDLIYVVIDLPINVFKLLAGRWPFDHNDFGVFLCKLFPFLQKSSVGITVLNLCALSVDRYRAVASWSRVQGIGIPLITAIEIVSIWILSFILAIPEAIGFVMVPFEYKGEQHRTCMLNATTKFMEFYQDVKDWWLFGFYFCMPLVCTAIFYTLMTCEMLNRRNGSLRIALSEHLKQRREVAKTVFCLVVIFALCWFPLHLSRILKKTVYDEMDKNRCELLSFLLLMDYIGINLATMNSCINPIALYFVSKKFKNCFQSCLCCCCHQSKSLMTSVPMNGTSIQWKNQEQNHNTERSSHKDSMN

By Ki is commonly meant the equilibrium dissociation constant of an inhibitor or competing ligand from its target. The low end stands for tighter binding, the high end for weaker binding. Take `COc1cc(OC)nc(OC(C(=O)O)C(OC)(c2ccccc2F)c2ccccc2F)n1` (stereo unspecified): affinity on Endothelin-1 receptor was put at a Ki of 150 nM. In turn, `COc1cc(OC)nc(OC(C(=O)O)C(O)(c2ccccc2)c2ccccc2)n1` (stereo unspecified) displayed a Ki at Endothelin-1 receptor of 130 nM. Consider `COc1cccc(Oc2c(NS(=O)(=O)c3ccc(C(C)(C)C)cc3)ncnc2OCCO)c1`, for which the Kb in the assay listed under Oryctolagus cuniculus is > 1000 nM. The ED100 in the assay with Rattus norvegicus [1] was >100 mg/kg. As for `COc1cc(C)nc(OC(C(=O)O)C(OC)(c2ccccc2)c2ccccc2)n1` (stereo unspecified), the Ki at Endothelin-1 receptor came to 0.12 nM. With `CCc1cc(C)nc(OC(C(=O)O)C(OC)(c2ccccc2)c2ccccc2)n1` (stereo unspecified), the Ki at Endothelin-1 receptor turned out to be 0.7 nM. Consider `COc1cccc(C(OC)(c2cccc(OC)c2)C(Oc2nc(OC)cc(OC)n2)C(=O)O)c1` (stereo unspecified), for which, at Endothelin-1 receptor, the affinity corresponds to a Ki of 22 nM. Against the preceding molecule, the Ki is about 31-fold higher. In the case of `CCc1cc(CC)nc(OC(C(=O)O)C(OC)(c2ccccc2)c2ccccc2)n1` (stereo unspecified), the Ki at Endothelin-1 receptor was 1 nM. This Ki is about 22-fold lower than that of the molecule before.

With `CCCOc1ccc2c(c1)[C@@H](c1ccc(OC)cc1OCC(=O)O)[C@H](C(=O)O)[C@H]2c1ccc2c(c1)OCO2` [SB-209670], the Kb in the assay listed under Oryctolagus cuniculus was 0.158 nM. The molecule further gave an ED100 in the assay on Rattus norvegicus [1] of 100 mg/kg.

As for `COc1cc(OC)nc(OC(C(=O)O)C(OC)(c2ccccc2)c2ccccc2)n1` (stereo unspecified), the Lethality is 0 in [2] and 5 in assay [3]. This molecule had a Ki in assay [4] of 371 nM. In the assay listed under Oryctolagus cuniculus, the Kb is 45.7 nM. The ED100 with Rattus norvegicus [1] came out at 30 mg/kg; in the assay with Rattus norvegicus [5] it was 10 mg/kg. Turning to `CCOc1cc(OCC)nc(OC(C(=O)O)C(OC)(c2ccccc2)c2ccccc2)n1` (stereo unspecified), the affinity on Endothelin-1 receptor, expressed as Ki, was 174 nM.

Regarding `COc1cc(OC)nc(OC(C(=O)O)C(OCCC(C)(C)C)(c2ccccc2)c2ccccc2)n1` (stereo unspecified), the Ki at Endothelin-1 receptor was 340 nM. `COc1cc(OC)nc(OC(C(=O)O)C(OC)(c2cccc(F)c2)c2cccc(F)c2)n1` (stereo unspecified) returned a Ki on Endothelin-1 receptor of 11 nM. In turn, `COc1cc(OC)nc(OC(C(=O)O)C(OC)(c2cccc(C)c2)c2cccc(C)c2)n1` (stereo unspecified) yielded a Ki at Endothelin-1 receptor of 24 nM. On to `COC(=O)C(Oc1nc(OC)cc(OC)n1)C(C)(Oc1ccc(C(C)C)cc1)c1ccccc1` (stereo unspecified), for which the Ki at Endothelin-1 receptor worked out at 250 nM; in [6] it was 3000 nM. Taken in the same sequence, the figures for `COC(=O)C(Oc1nc(OC)cc(OC)n1)C(C)(Oc1ccc(SC)cc1)c1ccccc1` (stereo unspecified) were 160 nM and 4700 nM. With `COC(c1ccccc1)(c1ccccc1)C(Oc1nc(C)cc(C)n1)C(=O)O` (stereo unspecified), the Ki at Endothelin-1 receptor was 1 nM. On the same count and under the same terms, the same measure for `COc1cc(OC)nc(OC(C(=O)O)C(OC)(c2ccc(Cl)cc2)c2ccc(Cl)cc2)n1` (stereo unspecified): 245 nM; for `COc1cc(OC)nc(OC(C(=O)O)C(OC)(c2ccc(C)cc2)c2ccc(C)cc2)n1` (stereo unspecified): 200 nM.

For the molecule `Cc1noc(NS(=O)(=O)c2cccc3c(N(C)C)cccc23)c1C` [BMS-182874], the Lethality in [7] worked out at 6. In the assay listed under Oryctolagus cuniculus, the Kb was 81.3 nM. Further, in the assay with Rattus norvegicus [1] (po), the ED100 is > 100 mg/kg.

Turning to `COc1nc(OC(C(=O)O)C(OC)(c2ccccc2)c2ccccc2)nc2c1CCC2` (stereo unspecified), the affinity on Endothelin-1 receptor corresponds to a Ki of 0.4 nM. Besides, the Lethality turned out to be 9 in [8] and 0 in assay [9]. This molecule showed an ED100 in the assay with Rattus norvegicus [10] of 100 mg/kg. In the assay filed under Oryctolagus cuniculus, the Kb is 0.575 nM.

The molecule `COc1nc(OC(C(=O)O)C(OC)(c2ccccc2)c2ccccc2)nc2c1CCO2` (stereo unspecified) had a Ki on Endothelin-1 receptor of 0.9 nM. The figures for the Lethality in assay [11], in assay [9] and in assay [12] were 6, 0 and 2, respectively. Moreover, the Kb in the assay listed under Oryctolagus cuniculus is 0.933 nM. This molecule also returned an ED100 in the assay on Rattus norvegicus [1] of 100 mg/kg.
